Measured values: ChEMBL document CHEMBL1765069, “Decahydroquinoline amides as highly selective CB2 agonists: role of selectivity on in vivo efficacy in a rodent model of analgesia” (Bioorg Med Chem Lett, 2011)
pIC50: −log10 of the molar value.

How the values were obtained:
Cannabinoid receptor 2 [1] = target: T1, Cannabinoid receptor 2 (Homo sapiens, UniProt P34972); assay: Agonist activity at human CB2 receptor expressed in CHOK1 cells assessed as inhibition of forskolin-induced cAMP production treated 15 mins before forskolin challenge measured after 1 hr by HTRF assay relative to control; format: functional, cell-based; settings: CHO-K1
Outline: (§1)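 CHO-K1 cells (1000 per well) expressing human or rat CB1 or CB2 were preincubated with compound at room temperature for 15 min. Forskolin at EC70 was then added for a further 30 min at room temperature. cAMP was read by HTRF (d2-cAMP plus anti-cAMP-cryptate, final 1 h at room temperature). IC50 and % Emax were reported.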

Cannabinoid receptor 1 [2] = target: T2, Cannabinoid receptor 1 (Homo sapiens, UniProt P21554); assay: Agonist activity at human CB1 receptor expressed in CHOK1 cells assessed as inhibition of forskolin-induced cAMP production treated 15 mins before forskolin challenge measured after 1 hr by HTRF assay relative to control; format: functional, cell-based; settings: CHO-K1; outline: as §1
Cannabinoid receptor 2 [3] = target: T1, Cannabinoid receptor 2; assay: Agonist activity at human CB2 receptor expressed in CHOK1 cells assessed as inhibition of forskolin-induced cAMP production treated 15 mins before forskolin challenge measured after 1 hr by HTRF assay; format: functional, cell-based, CHO-K1
Outline: (§2)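 CHO-K1 cells (1000 per well) expressing human or rat CB1 or CB2 were preincubated with compound for 15 min at room temperature. Forskolin was then added at its EC70 for 30 min at room temperature. cAMP was detected by HTRF (d2-cAMP plus anti-cAMP cryptate) after a final 1 h incubation at room temperature. Values are reported as IC50 with % Emax.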

Cannabinoid receptor 1 [4] = target: T2, Cannabinoid receptor 1; assay: Agonist activity at human CB1 receptor expressed in CHOK1 cells assessed as inhibition of forskolin-induced cAMP production treated 15 mins before forskolin challenge measured after 1 hr by HTRF assay; format: functional, cell-based, CHO-K1; outline: as §2
Cannabinoid receptor 2 [5] = target: T3, Cannabinoid receptor 2 (Rattus norvegicus, UniProt Q9QZN9); assay: Agonist activity at rat CB2 receptor expressed in CHOK1 cells assessed as inhibition of forskolin-induced cAMP production treated 15 mins before forskolin challenge measured after 1 hr by HTRF assay; format: functional, cell-based, CHO-K1; outline: as §2
T3 sequence (Q9QZN9 whole entry): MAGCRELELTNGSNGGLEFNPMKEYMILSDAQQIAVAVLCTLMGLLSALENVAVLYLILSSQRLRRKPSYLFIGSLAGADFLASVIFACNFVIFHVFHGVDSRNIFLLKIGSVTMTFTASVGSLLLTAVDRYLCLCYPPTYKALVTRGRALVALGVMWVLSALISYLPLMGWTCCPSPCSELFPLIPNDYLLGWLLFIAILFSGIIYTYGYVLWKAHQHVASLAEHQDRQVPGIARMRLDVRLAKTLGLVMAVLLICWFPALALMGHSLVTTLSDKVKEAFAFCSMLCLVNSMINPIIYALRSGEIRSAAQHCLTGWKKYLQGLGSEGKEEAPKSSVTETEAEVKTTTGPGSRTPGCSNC

Cannabinoid receptor 1 [6] = target: Cannabinoid receptor 1 (Rattus norvegicus, UniProt P20272); assay: Agonist activity at rat CB1 receptor expressed in CHOK1 cells assessed as inhibition of forskolin-induced cAMP production treated 15 mins before forskolin challenge measured after 1 hr by HTRF assay; format: functional, cell-based, CHO-K1; outline: as §2
Brain = assay: Drug level in rat complete Freund's adjuvant-induced inflammation model brain at 30 mg/kg, sc; format: ADME, organism-based; parameters: dose 30 mg/kg, route subcutaneous; settings: in vivo, read-out: Drug uptake
Outline: (§3)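 In the rat CFA hyperalgesia experiments, after 30 mpk subcutaneous dosing, compound levels (nM) were measured in plasma, brain homogenate and cerebrospinal fluid.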

Rattus norvegicus [7] = assay: Antiinflammatory activity in rat assessed as inhibition of complete Freund's adjuvant-induced paw withdrawal threshold at 10 mg/kg, sc after 60 mins (reference value: 4.8%); format: functional; settings: 1 h, route subcutaneous
Outline: (§4)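 Rat complete Freund's adjuvant hyperalgesia model. Compound was given subcutaneously at 10, 30 or 100 mpk. Paw withdrawal threshold was read at the 60 min timepoint and expressed as % reversal.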

Rattus norvegicus [8] = assay: Antiinflammatory activity in rat assessed as inhibition of complete Freund's adjuvant-induced paw withdrawal threshold at 100 mg/kg, sc after 60 mins (reference value: 4.8%); format: functional; settings: 1 h, route subcutaneous; outline: as §4
Rattus norvegicus [9] = assay: Antiinflammatory activity in rat assessed as inhibition of complete Freund's adjuvant-induced paw withdrawal threshold at 30 mg/kg, sc after 60 mins (reference value: 4.8%); format: functional; settings: 1 h, route subcutaneous; outline: as §4
Plasma = assay: Drug level in rat complete Freund's adjuvant-induced inflammation model plasma at 30 mg/kg, sc; format: ADME, organism-based; parameters: dose 30 mg/kg, route subcutaneous; settings: in vivo, read-out: Drug uptake; outline: as §3
Cerebrospinal fluid = assay: Drug level in rat complete Freund's adjuvant-induced inflammation model cerebrospinal fluid at 30 mg/kg, sc; format: ADME, organism-based; parameters: dose 30 mg/kg, route subcutaneous; settings: in vivo, read-out: Drug uptake; outline: as §3
Rattus norvegicus [10] = assay: Antiinflammatory activity in rat assessed as inhibition of complete Freund's adjuvant-induced paw withdrawal threshold at 30 mg/kg, sc after 60 mins (reference value: 11%); format: functional; settings: 1 h, route subcutaneous; outline: as §4
[11] = target: T4, Cannabinoid receptor 2 (Rattus norvegicus) (UniProt Q9QZN9); assay: Agonist activity at rat CB2 receptor expressed in CHOK1 cells assessed as inhibition of forskolin-induced cAMP production treated 15 mins before forskolin challenge measured after 1 hr by HTRF assay relative to control; format: functional, cell-based; settings: CHO-K1; outline: as §1
T4 sequence (whole entry): T3 sequence (Q9QZN9 whole entry)

Rattus norvegicus [12] = species on record: Rattus norvegicus
[13] = target: Cannabinoid receptor 1 (Rattus norvegicus) (UniProt P20272); assay: Agonist activity at rat CB1 receptor expressed in CHOK1 cells assessed as inhibition of forskolin-induced cAMP production treated 15 mins before forskolin challenge measured after 1 hr by HTRF assay relative to control; format: functional, cell-based; settings: CHO-K1; outline: as §1
Rattus norvegicus [14] = assay: Antiinflammatory activity in sc dosed rat assessed as inhibition of complete Freund's adjuvant-induced paw withdrawal threshold after 60 mins; format: functional, organism-based; outline: as §4
[15] = Fraction unbound in rat plasma; format: ADME, cell-free
[16] = Distribution coefficient, log P of the compound; format: physicochemical; settings: octanol/water
Homo sapiens = species on record: Homo sapiens; assay: Selectivity ratio of IC50 for human CB1 receptor to IC50 for human CB2 receptor
[17] = Clearance in rat at 2 mg/kg, iv; format: ADME, organism-based; parameters: dose 2 mg/kg, route intravenous; settings: in vivo
[18] = Half life in rat at 2 mg/kg, iv; format: ADME, organism-based; parameters: dose 2 mg/kg, route intravenous; settings: in vivo
Rattus norvegicus [19] = species on record: Rattus norvegicus; assay: animal or person; settings: sc, 1 h, read-out: INH

T2 sequence (P21554 whole entry): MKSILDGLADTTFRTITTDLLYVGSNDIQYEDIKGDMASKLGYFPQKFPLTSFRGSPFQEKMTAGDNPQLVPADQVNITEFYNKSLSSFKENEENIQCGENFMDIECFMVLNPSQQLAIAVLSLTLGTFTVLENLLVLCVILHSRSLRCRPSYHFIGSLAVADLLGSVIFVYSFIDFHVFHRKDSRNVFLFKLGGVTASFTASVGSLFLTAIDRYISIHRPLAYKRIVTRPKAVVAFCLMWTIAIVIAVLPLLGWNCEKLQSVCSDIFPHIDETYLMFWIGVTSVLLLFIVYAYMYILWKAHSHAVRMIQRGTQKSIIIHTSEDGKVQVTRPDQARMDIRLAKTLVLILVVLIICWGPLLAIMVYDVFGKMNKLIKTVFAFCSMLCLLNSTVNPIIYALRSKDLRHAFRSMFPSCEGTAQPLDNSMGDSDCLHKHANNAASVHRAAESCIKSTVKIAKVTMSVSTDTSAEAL
T1 sequence (P34972 whole entry): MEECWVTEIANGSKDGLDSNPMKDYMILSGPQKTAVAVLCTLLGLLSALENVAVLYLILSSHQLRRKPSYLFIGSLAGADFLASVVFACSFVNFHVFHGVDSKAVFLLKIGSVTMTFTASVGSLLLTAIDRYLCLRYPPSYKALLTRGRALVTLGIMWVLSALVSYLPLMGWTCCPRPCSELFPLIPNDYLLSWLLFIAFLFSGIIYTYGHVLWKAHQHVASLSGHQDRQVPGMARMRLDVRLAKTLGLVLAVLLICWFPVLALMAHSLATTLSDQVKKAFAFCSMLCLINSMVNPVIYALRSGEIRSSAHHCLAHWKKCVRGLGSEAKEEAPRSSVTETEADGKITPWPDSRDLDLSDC
Sequence of Cannabinoid receptor 1 (Rattus norvegicus) (P20272 whole entry): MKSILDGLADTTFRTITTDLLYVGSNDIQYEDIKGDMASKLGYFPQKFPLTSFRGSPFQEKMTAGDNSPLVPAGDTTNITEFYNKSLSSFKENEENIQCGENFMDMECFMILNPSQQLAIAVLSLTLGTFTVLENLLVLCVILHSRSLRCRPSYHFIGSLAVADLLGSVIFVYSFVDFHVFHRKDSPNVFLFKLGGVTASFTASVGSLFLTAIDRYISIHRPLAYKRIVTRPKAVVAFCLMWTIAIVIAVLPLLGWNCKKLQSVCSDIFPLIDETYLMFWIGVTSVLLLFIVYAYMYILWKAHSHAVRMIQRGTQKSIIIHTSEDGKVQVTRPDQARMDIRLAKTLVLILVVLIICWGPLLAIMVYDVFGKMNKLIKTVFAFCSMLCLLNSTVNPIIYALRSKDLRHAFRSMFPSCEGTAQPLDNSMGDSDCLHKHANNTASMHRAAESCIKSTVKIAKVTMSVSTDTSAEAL
Sequence of Cannabinoid receptor 1 (Rattus norvegicus, UniProt P20272) (P20272 whole entry): as above

| SMILES | Emax (Cannabinoid receptor 2 [1]) | Emax (Cannabinoid receptor 1 [2]) | pIC50 (Cannabinoid receptor 2 [3]) | pIC50 (Cannabinoid receptor 1 [4]) | Ratio IC50 (Homo sapiens) | other results |
| --- | --- | --- | --- | --- | --- | --- |
| O=C(c1cccc2[nH]ccc12)N1CC[C@](O)(c2ccccc2)[C@H]2CCCC[C@H]21 | 100% | 64% | 9.21 | < 4.77 | – | – |
| O=C(c1cc(-c2ccccc2F)[nH]n1)N1CC[C@](O)(c2ccccc2)[C@H]2CCCC[C@H]21 | 99% | 46% | 7.68 | < 4.77 | – | – |
| CN1CCC(C(=O)N2CC[C@](O)(c3ccccc3)[C@H]3CCCC[C@H]32)C1 (some centres not stated) | 102% | 6% | 8.23 | < 4.77 | – | – |
| O=C(c1ccc2ncccc2c1)N1CC[C@@](O)(c2ccccc2)[C@@H]2CCCC[C@@H]21 (racemic) | 87% | 95% | 9.28 | 6.58 | 492 | – |
| O=C(c1ccc2cnccc2n1)N1CC[C@@](O)(c2ccccc2)[C@@H]2CCCC[C@@H]21 (racemic) | 99% | 69% | 8.26 | 5.46 | 626 | – |
| O=C(c1ccc2[nH]ccc2c1)N1CC[C@@](O)(c2ccccc2)[C@@H]2CCCC[C@@H]21 (racemic) | 104% | 91% | 8.85 | 6.00 | 716 | – |
| O=C(c1cccc2[nH]ncc12)N1CC[C@@](O)(c2ccccc2)[C@@H]2CCCC[C@@H]21 (racemic) | 102% | 15% | 8.40 | < 4.77 | > 4000 | fraction unbound [15]: 0.048; clearance [17]: 70 mL/min/kg; half-life [18]: 25.8 min |
| COc1ccc2cc([C@H](C)C(=O)O)ccc2c1 [NAPROXEN] | – | – | – | – | – | inhibition in vivo at 20 mg/kg (Rattus norvegicus [19]): 23.9% |

Second part, led by results:

| Emax (Cannabinoid receptor 2 [1]) | Emax (Cannabinoid receptor 1 [2]) | pIC50 (Cannabinoid receptor 2 [3]) | pIC50 (Cannabinoid receptor 1 [4]) | Ratio IC50 (Homo sapiens) | SMILES | other results |
| --- | --- | --- | --- | --- | --- | --- |
| – | – | 8.14 | 5.30 | – | Cc1ccc(C(=O)N2CC[C@@](O)(c3ccccc3)[C@@H]3CCCC[C@@H]32)cn1 [listing 1 of 2 here] | pIC50 (Cannabinoid receptor 2 [5]): 8.20; pIC50 (Cannabinoid receptor 1 [6]): 5.72; concentration (Brain): 3.2 µM; inhibition in vivo at 10 mg/kg (Rattus norvegicus [7]): 28.2%; inhibition in vivo at 100 mg/kg (Rattus norvegicus [8]): 76.4%; inhibition in vivo at 30 mg/kg (Rattus norvegicus [9]): 53.6%; concentration (Plasma): 4.2 µM; concentration (Cerebrospinal fluid): 0.223 µM |
| 101% | 11% | 7.80 | < 4.77 | – | CN1CCOC[C@H]1C(=O)N1CC[C@@](O)(c2ccccc2)[C@@H]2CCCC[C@@H]21 | pIC50 (Cannabinoid receptor 2 [5]): 7.09; pIC50 (Cannabinoid receptor 1 [6]): < 4.77; concentration (Brain): 9.8 µM; inhibition in vivo at 30 mg/kg (Rattus norvegicus [10]): 3.3%; Emax [11]: 98%; Papp (Rattus norvegicus [12]): 39 ×10⁻⁶ cm/s; concentration (Plasma): 6.6 µM; concentration (Cerebrospinal fluid): 1.5 µM; Emax [13]: 8% |
| 103% | 78% | – | – | – | Cc1ccc(C(=O)N2CC[C@@](O)(c3ccccc3)[C@@H]3CCCC[C@@H]32)cn1 [listing 2 of 2 here] | inhibition (Rattus norvegicus [14]): Dose-dependent effect; Emax [11]: 119%; Papp (Rattus norvegicus [12]): 36 ×10⁻⁶ cm/s; Emax [13]: 94% |
| 100% | – | 7.52 | < 4.77 | – | CN1CCOCC1C(=O)N1CC[C@@](O)(c2ccccc2)[C@@H]2CCCC[C@@H]21 (mixture of isomers) | fraction unbound [15]: 0.34; logP [16]: 2.28 |
| 99% | 96% | 7.52 | 5.39 | – | O=C(C1CN(CC(F)(F)F)CCO1)N1CC[C@@](O)(c2ccccc2)[C@@H]2CCCC[C@@H]21 (mixture of isomers) | – |
| 96% | 69% | 8.47 | 5.82 | 452 | O=C(c1cnc2ccccc2c1)N1CC[C@@](O)(c2ccccc2)[C@@H]2CCCC[C@@H]21 (racemic) | – |
| 101% | 53% | 7.46 | < 4.77 | > 486 | O=C(c1cccc2[nH]cnc12)N1CC[C@@](O)(c2ccccc2)[C@@H]2CCCC[C@@H]21 (racemic) | – |
| – | – | 7.85 | < 4.77 | – | Cc1ccc(C(=O)N2CC[C@@](O)(c3ccccc3)[C@@H]3CCCC[C@@H]32)cn1 (racemic) | fraction unbound [15]: 0.15; logP [16]: 2.26 |
| 98% | 50% | 6.81 | 5.46 | – | O=C(c1cnco1)N1CC[C@@](O)(c2ccccc2)[C@@H]2CCCC[C@@H]21 (racemic) | – |
